# Data as given in ChEMBL document CHEMBL3600355, “The importance of the 6- and 7-positions of tetrahydroisoquinolines as selective antagonists for the orexin 1 receptor” (Bioorg Med Chem, 2015).
# Active and inactive are the calls of the source. The rule behind the calls is not given here.
# Biological target: T1, Orexin receptor type 2 (Homo sapiens) (UniProt O43614)
# T1 sequence (whole entry): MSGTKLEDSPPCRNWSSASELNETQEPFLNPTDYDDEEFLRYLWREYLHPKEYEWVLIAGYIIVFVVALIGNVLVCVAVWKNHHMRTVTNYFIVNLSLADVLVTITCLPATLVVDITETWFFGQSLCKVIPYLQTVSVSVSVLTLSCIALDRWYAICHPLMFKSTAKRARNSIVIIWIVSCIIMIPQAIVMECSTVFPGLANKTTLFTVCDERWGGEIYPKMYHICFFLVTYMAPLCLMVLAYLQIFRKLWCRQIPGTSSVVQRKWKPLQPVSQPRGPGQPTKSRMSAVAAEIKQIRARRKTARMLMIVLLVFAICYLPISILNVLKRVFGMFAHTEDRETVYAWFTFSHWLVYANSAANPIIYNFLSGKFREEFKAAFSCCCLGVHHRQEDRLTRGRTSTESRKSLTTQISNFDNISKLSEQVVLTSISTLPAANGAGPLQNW
# Assay: Antagonist activity at human OX2 receptor expressed in CHO-RD-HGA16 cells assessed as inhibition of orexin-A-induced calcium mobilization at 10 uM preincubated for 15 mins followed by orexin-A addition measured every 1.52 secs over 60 secs by calcium 5 dye-based fluorescence assay relative to control
# Assay type: functional, cell-based
# In short: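 OX2 stable CHO-RD-HGA16 cells, Calcium 5 dye-loaded, were pre-incubated 15 min at 37°C with compound at 10 μM before orexin A addition. Calcium fluorescence was read every 1.52 s for 60 s and percent inhibition of the orexin A response recorded.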
row,SMILES,inhibition [%]
1,COc1ccc(CC2c3ccc(N4CCCCC4)cc3CCN2CC(=O)NCc2ccccc2)cc1OC (configuration not stated),< 50
2,COc1ccc(CC2c3ccc(NCCCc4ccccc4)cc3CCN2CC(=O)NCc2ccccc2)cc1OC (configuration not stated),< 50
3,CCCCCCNC(=O)Nc1ccc2c(c1)CCN(CC(=O)NCc1ccccc1)C2Cc1ccc(OC)c(OC)c1 (configuration not stated),< 50
4,CCOC(=O)CCCOc1ccc2c(c1)CCN(CC(=O)NCc1ccccc1)C2Cc1ccc(OC)c(OC)c1 (configuration not stated),< 50
5,COc1ccc(CC2c3ccc(NC(C)C)cc3CCN2CC(=O)NCc2ccccc2)cc1OC (configuration not stated),< 50
6,CCCCCCN(C)c1ccc2c(c1)CCN(CC(=O)NCc1ccccc1)C2Cc1ccc(OC)c(OC)c1 (configuration not stated),< 50
7,CCOC(=O)CCCCCCOc1ccc2c(c1)CCN(CC(=O)NCc1ccccc1)C2Cc1ccc(OC)c(OC)c1 (configuration not stated),< 50
8,COc1ccc(CC2c3ccc(N(C)CC4CC4)cc3CCN2CC(=O)NCc2ccccc2)cc1OC (configuration not stated),< 50
9,CCCNc1ccc2c(c1)CCN(CC(=O)NCc1ccccc1)C2Cc1ccc(OC)c(OC)c1 (configuration not stated),< 50
10,COc1ccc(CC2c3ccc(OCC(F)(F)F)cc3CCN2CC(=O)NCc2ccccc2)cc1OC (configuration not stated),< 50
11,CCCN(C)c1ccc2c(c1)CCN(CC(=O)NCc1ccccc1)C2Cc1ccc(OC)c(OC)c1 (configuration not stated),< 50
12,COc1ccc(CC2c3ccc(NC(=O)c4ccccc4)cc3CCN2CC(=O)NCc2ccccc2)cc1OC (configuration not stated),< 50
13,CCOC(=O)CNc1ccc2c(c1)CCN(CC(=O)NCc1ccccc1)C2Cc1ccc(OC)c(OC)c1 (configuration not stated),< 50
14,COC(=O)CCCCNc1ccc2c(c1)CCN(CC(=O)NCc1ccccc1)C2Cc1ccc(OC)c(OC)c1 (configuration not stated),< 50
15,CCCCCNc1ccc2c(c1)CCN(CC(=O)NCc1ccccc1)C2Cc1ccc(OC)c(OC)c1 (configuration not stated),< 50
16,COc1ccc(CC2c3ccc(NC(=O)Nc4ccccc4)cc3CCN2CC(=O)NCc2ccccc2)cc1OC (configuration not stated),< 50
17,COc1ccc(CC2c3ccc(OC(C)C)cc3CCN2CC(=O)NCc2ccccc2)cc1OC (configuration not stated),< 50
18,COc1ccc(CC2c3ccc(NCC(=O)N(C)C)cc3CCN2CC(=O)NCc2ccccc2)cc1OC (configuration not stated),< 50
19,COc1ccc(CC2c3ccc(N(C)Cc4ccccc4)cc3CCN2CC(=O)NCc2ccccc2)cc1OC (configuration not stated),< 50
20,COc1ccc(CC2c3ccc(N(C)C)cc3CCN2CC(=O)NCc2ccccc2)cc1OC (configuration not stated),< 50

# Biological target: T2, Orexin/Hypocretin receptor type 1 (Homo sapiens) (UniProt O43613)
# T2 sequence (whole entry): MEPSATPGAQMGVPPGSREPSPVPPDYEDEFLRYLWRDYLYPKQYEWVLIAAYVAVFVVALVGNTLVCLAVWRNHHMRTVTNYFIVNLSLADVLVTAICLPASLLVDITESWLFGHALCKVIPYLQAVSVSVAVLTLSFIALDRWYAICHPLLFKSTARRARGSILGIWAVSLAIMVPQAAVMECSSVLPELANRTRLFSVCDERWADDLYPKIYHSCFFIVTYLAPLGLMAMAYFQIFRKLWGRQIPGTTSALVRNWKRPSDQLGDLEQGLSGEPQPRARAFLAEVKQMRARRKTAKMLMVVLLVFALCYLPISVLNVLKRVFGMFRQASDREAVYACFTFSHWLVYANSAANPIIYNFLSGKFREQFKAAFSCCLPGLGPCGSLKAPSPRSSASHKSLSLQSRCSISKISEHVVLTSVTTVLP
# Assay: Competitive antagonist activity at human OX1 receptor expressed in CHO-RD-HGA16 cells assessed as inhibition of orexin-A-induced calcium mobilization preincubated for 1 hr followed by orexin-A addition measured every 1.52 secs over 60 secs by calcium 5 dye-based fluorescence assay
# Assay type: functional, cell-based
# In short: (§1)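 Curve-shift assay in human OX1 CHO-RD-HGA16 cells, with antagonist–receptor pre-incubation lengthened to 45 min or 1 hr before orexin A addition. Calcium 5 fluorescence was monitored, and each point is a composite of at least three experiments in duplicate.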
row,SMILES,Ke(app) [nM]
1,CCOC(=O)CCCOc1ccc2c(c1)CCN(CC(=O)NCc1ccccc1)C2Cc1ccc(OC)c(OC)c1 (configuration not stated),1000

# Biological target: T2, Orexin/Hypocretin receptor type 1 (Homo sapiens)
# Assay: Competitive antagonist activity at human OX1 receptor expressed in CHO-RD-HGA16 cells assessed as inhibition of orexin-A-induced calcium mobilization preincubated for 45 mins followed by orexin-A addition measured every 1.52 secs over 60 secs by calcium 5 dye-based fluorescence assay
# Assay type: functional, cell-based
# In short: as §1
row,SMILES,inhibition
1,CCOC(=O)CCCOc1ccc2c(c1)CCN(CC(=O)NCc1ccccc1)C2Cc1ccc(OC)c(OC)c1 (configuration not stated),Active

# Species on record: Homo sapiens
# Assay: Selectivity ratio of Ke(app) for human OX2 receptor to Ke(app) for human OX1 receptor
row,SMILES,Ratio Ke
1,CCCOc1ccc2c(c1)C(Cc1ccc(OC)c(OC)c1)N(CC(=O)NCc1ccccc1)CC2 (configuration not stated),108

# Biological target: T2, Orexin/Hypocretin receptor type 1 (Homo sapiens)
# Assay: Insurmountable antagonist activity at human OX1 receptor expressed in CHO-RD-HGA16 cells assessed as inhibition of orexin-A-induced calcium mobilization preincubated for 15 mins followed by orexin-A addition measured every 1.52 secs over 60 secs by calcium 5 dye-based fluorescence assay
# Assay type: functional, cell-based
# In short: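 Human OX1 or OX2 stable CHO-RD-HGA16 cells were dye-loaded with Calcium 5, then given a single compound concentration for 15 min at 37°C. Orexin A serial dilutions were added at 19 s and fluorescence read every 1.52 s over 60 s. Orexin A EC50 curves were run with and without compound and fitted to a three-parameter logistic. Apparent Ke was taken from the right-shift; three independent experiments in duplicate, N=2 where Ke >10 μM.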
row,SMILES,inhibition
1,CCOC(=O)CCCOc1ccc2c(c1)CCN(CC(=O)NCc1ccccc1)C2Cc1ccc(OC)c(OC)c1 (configuration not stated),Active

# Biological target: T2, Orexin/Hypocretin receptor type 1 (Homo sapiens)
# Assay: Competitive antagonist activity at human OX1 receptor expressed in CHO-RD-HGA16 cells assessed as inhibition of orexin-A-induced calcium mobilization compound treated simultaneous with orexin-A by fluorescence assay
# Assay type: functional, cell-based
# In short: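 Antagonist and orexin A were added simultaneously to Calcium 5-loaded human OX1 CHO-RD-HGA16 cells, with calcium mobilization curve-shift measured. Data are composites of at least three experiments in duplicate.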
row,SMILES,inhibition
1,CCOC(=O)CCCOc1ccc2c(c1)CCN(CC(=O)NCc1ccccc1)C2Cc1ccc(OC)c(OC)c1 (configuration not stated),Active

# Biological target: T2, Orexin/Hypocretin receptor type 1 (Homo sapiens)
# Assay: Agonist activity at human OX1 receptor expressed in CHO-RD-HGA16 cells assessed as induction of calcium mobilization at 10 uM measured every 1.52 secs over 60 secs by calcium 5 dye-based fluorescence assay
# Assay type: functional, cell-based
# In short: (§2)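 Stable CHO-RD-HGA16 lines overexpressing human OX1 or OX2, plated overnight at 25,000 cells/well, 37°C, 5% CO2. Loaded 45 min with Calcium 5 dye in HBSS/20 mM HEPES/2.5 mM probenecid, pH 7.4. Compound tested alone at 10 μM; fluorescence (ex 485/em 525 nm) read every 1.52 s for 60 s.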
row,SMILES,Activity
1,CCCOc1ccc2c(c1)C(Cc1ccc(OC)c(OC)c1)N(CC(=O)NCc1ccccc1)CC2 (configuration not stated),inactive
2,CCOC(=O)CCCNc1ccc2c(c1)CCN(CC(=O)NCc1ccccc1)C2Cc1ccc(OC)c(OC)c1 (configuration not stated),inactive
3,COc1ccc2c(c1)C(Cc1ccc(OC)c(OC)c1)N(CC(=O)NCc1ccccc1)CC2 (configuration not stated),inactive
4,CCOC(=O)CCCOc1ccc2c(c1)CCN(CC(=O)NCc1ccccc1)C2Cc1ccc(OC)c(OC)c1 (configuration not stated),inactive
5,CCCN(C)c1ccc2c(c1)CCN(CC(=O)NCc1ccccc1)C2Cc1ccc(OC)c(OC)c1 (configuration not stated),inactive
6,CCOC(=O)CNc1ccc2c(c1)CCN(CC(=O)NCc1ccccc1)C2Cc1ccc(OC)c(OC)c1 (configuration not stated),inactive

# Biological target: T1, Orexin receptor type 2 (Homo sapiens)
# Assay: Agonist activity at human OX2 receptor expressed in CHO-RD-HGA16 cells assessed as induction of calcium mobilization at 10 uM measured every 1.52 secs over 60 secs by calcium 5 dye-based fluorescence assay
# Assay type: functional, cell-based
# In short: as §2
row,SMILES,Activity
1,CCCOc1ccc2c(c1)C(Cc1ccc(OC)c(OC)c1)N(CC(=O)NCc1ccccc1)CC2 (configuration not stated),inactive
2,CCOC(=O)CCCNc1ccc2c(c1)CCN(CC(=O)NCc1ccccc1)C2Cc1ccc(OC)c(OC)c1 (configuration not stated),inactive
3,COc1ccc2c(c1)C(Cc1ccc(OC)c(OC)c1)N(CC(=O)NCc1ccccc1)CC2 (configuration not stated),inactive
4,CCOC(=O)CCCOc1ccc2c(c1)CCN(CC(=O)NCc1ccccc1)C2Cc1ccc(OC)c(OC)c1 (configuration not stated),inactive
5,CCCN(C)c1ccc2c(c1)CCN(CC(=O)NCc1ccccc1)C2Cc1ccc(OC)c(OC)c1 (configuration not stated),inactive
6,CCOC(=O)CNc1ccc2c(c1)CCN(CC(=O)NCc1ccccc1)C2Cc1ccc(OC)c(OC)c1 (configuration not stated),inactive
